Most compounds without a hit are left out; they make up all but 2.6% or so of the library.
Rce1 inh: yeast Rce1p protease inhibitors, primary screen, biochemical, fluorescence, cell-free homogeneous; calls only; yeast membranes, quenched prenylated peptide cleavage fluorescence; 0.27% of 290,000 active; CAAX prenyl protease 2 (Saccharomyces cerevisiae (strain ATCC 204508 / S288c)), Q03530;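 active = fall in fluorescence gain of 50% or more versus controls, with final raw signal at or below 3038400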;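 also: plate controls were neutral control wells for no effect and wells lacking membranes for full effect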
T cell HTS: modulators of CD8 T cell-vesicle binding, primary screen, mouse 2C CD8+ T cells, flow cytometry; 2C CD8+ T cell-vesicle binding; active compounds read low; response (vesicle binding), % at 7 µM; 0.068% of 330,000 active; AID 2052, 2009;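 active = response, share of CD8 T cells binding vesicles, and their 90th percentile fluorescence all below set limits, cut at about 80% in these data, passing the limit was not always enough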;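 also: values below 100% mean blocked vesicle binding to the CD8+ T cells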
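Test system: purified 2C TCR transgenic mouse naive CD8+ T cells. Probe or stimulus: QL9-peptide-loaded Drosophila micro-vesicles bearing Ld, ICAM-1 and B7-1. Incubation: binding step 1.5 h, 37 °C, antibody labelling 20 min, ice. Measured by: flow cytometry of vesicle-bound cells.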
Myeloid diff MLP: induction of myeloid progenitor differentiation, primary screen, cell-based, flow cytometry, MLPCN library. ER-HoxA9 myeloid progenitors, lysozyme-GFP differentiation. calls only at 10 µM. 1% of 360,000 active;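 active = normalized GFP-positive differentiation at or above the plate's own cutoff, the solvent-only control mean plus 3 SD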;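 also: cells exposed to compound for four days before flow analysis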
SKN-1 inh: suppressors of acrylamide-induced Pgst-4::GFP reporter in worms, primary screen, SKN-1 inhibitor project, whole organism, uHTS, GFP/RFP fluorescence ratio, strain VP596. C. elegans VP596 Pgst-4::GFP/RFP ratio, 24 h. inhibition, % at 21.8 µM. 0.49% of 360,000 active. AID 624304, 2012;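 active = interference check ratio from 0.5 to 1.5 plus GFP to RFP signal ratio inhibition reaching or exceeding a fixed threshold, cut at about 30% in these data, passing the limit was not always enough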
Rin1 Abl inh: inhibitors of Rin1-Abl protein binding, primary screen, biochemical, TR-FRET. Tyrosine-protein kinase ABL1 (Homo sapiens) + Ras and Rab interactor 1 (Homo sapiens), …. 0.4% of 360,000 active. inhibition, % at 7.35 µM; in the data active = inhibition above about 5%, passing the limit was not always enough
GRK2 inh: compounds blocking aptamer binding on GRK2 – biochemical, human GRK2, bead flow cytometry, HTS, primary screen. inhibition of aptamer binding, % at 10 µM. FAM-aptamer displacement from GRK2. Beta-adrenergic receptor kinase 1 (Homo sapiens), P25098. 0.59% of 330,000 active;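 active = inhibition of aptamer binding above 40%, roughly 3 SD of noise, on plates passing a quality check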;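 also: median bead fluorescence of bound FAM aptamer so fluorescent compounds give negative values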
Target sequence (P25098 whole entry, looked up): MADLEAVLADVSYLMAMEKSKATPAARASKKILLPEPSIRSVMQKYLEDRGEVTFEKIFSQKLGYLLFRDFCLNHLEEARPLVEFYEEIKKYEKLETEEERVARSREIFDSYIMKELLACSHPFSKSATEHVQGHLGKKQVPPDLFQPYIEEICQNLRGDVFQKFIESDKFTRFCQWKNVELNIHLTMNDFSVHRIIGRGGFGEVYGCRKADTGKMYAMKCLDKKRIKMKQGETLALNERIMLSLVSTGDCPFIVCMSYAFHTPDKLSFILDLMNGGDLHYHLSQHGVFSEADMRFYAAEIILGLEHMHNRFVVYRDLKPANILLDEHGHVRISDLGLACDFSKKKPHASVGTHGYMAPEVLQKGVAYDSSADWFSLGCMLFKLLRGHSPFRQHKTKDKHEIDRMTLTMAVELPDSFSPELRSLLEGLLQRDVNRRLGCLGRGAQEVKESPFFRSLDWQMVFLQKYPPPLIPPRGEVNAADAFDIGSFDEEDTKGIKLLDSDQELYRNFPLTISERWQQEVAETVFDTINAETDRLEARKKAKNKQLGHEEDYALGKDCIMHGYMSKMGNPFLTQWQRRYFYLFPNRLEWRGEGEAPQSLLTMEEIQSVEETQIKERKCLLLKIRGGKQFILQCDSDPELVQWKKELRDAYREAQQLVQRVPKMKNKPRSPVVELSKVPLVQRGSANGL
GRK2 inh confirm: GRK2 aptamer-displacing inhibitors, retest, confirmation, biochemical, cherry pick 1, bead flow cytometry. shares compounds with GRK2 inh. bead-bound GRK2, FAM-aptamer displacement. aptamer displacement, % at 10 µM. 4% of 2,000 active. AID 504451, 2011;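 active = aptamer displacement above 40%, near three times the noise of non-fluorescent compounds, on plates passing quality checks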;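 also: negative values mostly reflect intrinsic compound fluorescence rather than true enhancement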
FAM quench CP1: counter-screen for GRK2 aptamer inhibitors: fluorescent aptamer quenchers | shares compounds with GRK2 inh | Carboxyfluorescein RNA aptamer on beads, flow cytometry quenching; active compounds read low | fluorescence response (% of DMSO), % at 10 µM | 2,000 tested, under 10 active;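 active = compounds that quench the bead-bound fluorescent RNA probe, cutting fluorescence to under half of the solvent control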;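 also: counterscreen run without GRK2 so only probe quenching by compound is measured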
GRK2 confirm 2: GRK2 aptamer-displacing inhibitors, hit retest, confirmation, biochemical, cherry pick 2, bead flow cytometry. 360 tested, under 10 active. bead-bound GRK2, FAM-aptamer displacement. shares compounds with GRK2 inh. AID 504782, 2011. inhibition of aptamer binding, % at 10 µM;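 active = inhibition of aptamer binding above 40%, about triple the noise seen with nonglowing compounds, on plates passing quality control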;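 also: negative values mostly come from compounds that fluoresce themselves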
FAM quench SP: quenches fluorescent RNA aptamer, GRK2 hit artifact; shares compounds with GRK2 inh; 360 tested, under 10 active; carboxyfluorescein RNA aptamer beads, flow cytometry quenching; active compounds read low; fluorescence response vs DMSO, % at 10 µM;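 active = response vs DMSO under 50%, meaning signal dropped by over half, treated as fluorescence quencher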;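 also: labelled aptamer on streptavidin beads without GRK2 as a quench counter-screen; 100% = bead fluorescence of DMSO wells and lower means quenching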
Active calls of the source: *.

For Oc1ccc(/C=C/c2ccc3cccc(O)c3n2)cc1Br the results were Rce1 inh inactive, T cell HTS inactive, Myeloid diff MLP inactive, SKN-1 inh 15, Rin1 Abl inh -2, GRK2 inh 47*, GRK2 inh confirm -1 and FAM quench CP1 96.
`Cc1cccc(NC(=O)CCc2nc3sc4c(c3c(=O)[nH]2)CCCC4)c1` gave Rce1 inh inactive, T cell HTS 356, Myeloid diff MLP inactive, SKN-1 inh 18, Rin1 Abl inh -7 and GRK2 inh 0.
For CCC(C)NC(=O)Cn1cnc2sc(C)cc2c1=O (centres undefined) the results were Rce1 inh inactive, T cell HTS 329, Myeloid diff MLP inactive, SKN-1 inh -21, Rin1 Abl inh 4, GRK2 inh 43*, GRK2 inh confirm 1 and FAM quench CP1 100.
Cc1c(C(=O)O)cccc1-n1c(C)cc(/C=N/NC(=O)c2cc3ccccc3o2)c1C was read as Rce1 inh inactive, T cell HTS 533, Myeloid diff MLP inactive, SKN-1 inh 2, Rin1 Abl inh 1, GRK2 inh 50*, GRK2 inh confirm 3 and FAM quench CP1 136.
For CCCCc1nnc(NC(=O)CCS(=O)(=O)c2ccc(Cl)cc2)s1 the results were T cell HTS 310, Myeloid diff MLP inactive, SKN-1 inh -11, Rin1 Abl inh -1, GRK2 inh 3, GRK2 inh confirm 1 and FAM quench CP1 92.
CCn1cnc2cc(NCc3ccc(Br)cc3)ccc21 was read as Rce1 inh inactive, T cell HTS 214, GRK2 inh 44*, GRK2 inh confirm 1 and FAM quench CP1 105.
For CC(C)c1onc(C(=O)N(C)C2CCCCC2)c1[N+](=O)[O-] the results were Rce1 inh inactive, T cell HTS 591, Myeloid diff MLP inactive, SKN-1 inh -4, Rin1 Abl inh -2, GRK2 inh 54*, GRK2 inh confirm 2 and FAM quench CP1 101.
`COCCCNC(=O)CNC(=O)c1nn(-c2ccc(OC)cc2OC)c(=O)c2ccccc12` gave Rce1 inh inactive, T cell HTS 253, Myeloid diff MLP inactive, SKN-1 inh 0, Rin1 Abl inh 3, GRK2 inh 4, GRK2 inh confirm -2 and FAM quench CP1 104.
CC(=O)N1CCc2cc(S(=O)(=O)CCC(=O)NCc3cccs3)ccc21 was read as Rce1 inh inactive, T cell HTS 456, Myeloid diff MLP inactive, SKN-1 inh -18, Rin1 Abl inh 1, GRK2 inh 2, GRK2 confirm 2 10 and FAM quench SP 99.
For COc1ccccc1N1CCN(C(=O)C(C)CS(=O)(=O)c2ccc3c(c2)NC(=O)CS3)CC1 (centres undefined) the results were Rce1 inh inactive, T cell HTS 284, Myeloid diff MLP inactive, SKN-1 inh 9, Rin1 Abl inh 3, GRK2 inh 54*, GRK2 confirm 2 inactive and FAM quench SP 104.
Screening O=C1NC(c2cccc(Br)c2)=N/C1=C\c1ccco1 returned Rce1 inh inactive, T cell HTS 176, Myeloid diff MLP inactive, SKN-1 inh 13, Rin1 Abl inh -1, GRK2 inh 50*, GRK2 inh confirm -2 and FAM quench CP1 98.
Screening OC(CNC1CCCCCC1)COc1cccc2ccccc12 (centres undefined) returned Rce1 inh inactive, T cell HTS 177, Myeloid diff MLP inactive, SKN-1 inh -2, Rin1 Abl inh 0, GRK2 inh 52*, GRK2 inh confirm -5 and FAM quench CP1 95.
For CCOc1ccccc1NC(=O)CCS(=O)(=O)c1ccc(OC)cc1 the results were Rce1 inh inactive, T cell HTS 264, Myeloid diff MLP inactive, SKN-1 inh 4, Rin1 Abl inh 4, GRK2 inh 0, GRK2 confirm 2 -33 and FAM quench SP 103.
CCOc1ccc(N(CC(=O)NC2CCCCC2)C(=O)CNC(=O)c2cccs2)cc1 was read as Rce1 inh inactive, T cell HTS 283, Myeloid diff MLP inactive, SKN-1 inh 5, Rin1 Abl inh 5 and GRK2 inh 2.
Screening COC(=O)c1ccccc1N1C(=O)[C@@H]2C(c3ccc(F)cc3)=NO[C@@H]2C1=O returned Rce1 inh inactive, T cell HTS 228, Myeloid diff MLP inactive, SKN-1 inh 9, Rin1 Abl inh 1, GRK2 inh 0, GRK2 confirm 2 0 and FAM quench SP 101.
`COc1ccc(S(=O)(=O)N2CCN(C/C=C/c3ccccc3)CC2)cc1NC(C)=O` gave Rce1 inh inactive, T cell HTS 441, Myeloid diff MLP inactive, SKN-1 inh -5, Rin1 Abl inh 1 and GRK2 inh 3.
O=C(COc1ccccc1Br)N1CCN(C(=O)c2cccs2)CC1 was read as T cell HTS inactive, Myeloid diff MLP inactive, SKN-1 inh 1, Rin1 Abl inh 2 and GRK2 inh 2.
`COc1ccc([N+](=O)[O-])cc1NCC(=O)Nc1cccc(S(=O)(=O)N2CCCC2)c1` gave Myeloid diff MLP inactive, SKN-1 inh 13 and Rin1 Abl inh 0.
`CCN(CC)CCNC(=O)C(=O)NCC1OCCN1S(=O)(=O)c1cccs1` (centres undefined) gave Rce1 inh inactive, T cell HTS 174, Myeloid diff MLP inactive, SKN-1 inh 0, Rin1 Abl inh 0 and GRK2 inh 0.
Screening CN1CCN(CCCNC(=O)Nc2ccc([N+](=O)[O-])cc2)CC1 returned Rce1 inh inactive, T cell HTS 216, Myeloid diff MLP inactive, SKN-1 inh -19, Rin1 Abl inh 4 and GRK2 inh 0.
`COc1cccc(N=Nc2c(=O)[nH]n3c(C)cc(C)nc23)c1` gave Rce1 inh inactive, T cell HTS 212, Myeloid diff MLP inactive, SKN-1 inh 16, Rin1 Abl inh -11 and GRK2 inh 1.
